Hits are enriched below; roughly 2.3% of the tested compounds scored in any of these assays.
TRPC4 inh – inhibitors of mouse TRPC4 channel, primary screen, Fluo4 calcium, HEK293 TRPC4beta/mu-opioid cells; Short transient receptor potential channel 4 (Mus musculus), Q9QUQ5; DAMGO-evoked Fluo4 calcium flux; stronger effect = lower value; B-score at 10 µM; 300,000 tested, 0.39% active; AID 2247, 2010;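 active = B-score over 3 SD under the library average, no early fluorescence shift, positive overall ratio signal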
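Material: HEK293 cells with stable TRPC4beta plus mu-opioid receptor expression; probe or stimulus: DAMGO in two steps, submaximal then maximal; technique: Fluo4 calcium fluorescence by kinetic imaging, 5 s 1 Hz baseline; measure: integrated fluorescence ratio relative to baseline, converted to per-well B score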
TRPC6 inhibitor – mouse TRPC6 channel inhibitors, primary screen, cell-based, HEK293, membrane potential dye | ACh-evoked depolarization; stronger effect = lower value | B-score at 10 µM | 310,000 tested, 1.1% active | AID 2553, 2010;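 active = B-score under library mean minus 3 SD, initial fluorescence not abnormally high, positive integrated signal ratio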;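 note: B-score derived from integrated fluorescence ratio over the kinetic read; more negative B-score means stronger inhibition of depolarization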
Target sequence (Q61143 whole entry, looked up): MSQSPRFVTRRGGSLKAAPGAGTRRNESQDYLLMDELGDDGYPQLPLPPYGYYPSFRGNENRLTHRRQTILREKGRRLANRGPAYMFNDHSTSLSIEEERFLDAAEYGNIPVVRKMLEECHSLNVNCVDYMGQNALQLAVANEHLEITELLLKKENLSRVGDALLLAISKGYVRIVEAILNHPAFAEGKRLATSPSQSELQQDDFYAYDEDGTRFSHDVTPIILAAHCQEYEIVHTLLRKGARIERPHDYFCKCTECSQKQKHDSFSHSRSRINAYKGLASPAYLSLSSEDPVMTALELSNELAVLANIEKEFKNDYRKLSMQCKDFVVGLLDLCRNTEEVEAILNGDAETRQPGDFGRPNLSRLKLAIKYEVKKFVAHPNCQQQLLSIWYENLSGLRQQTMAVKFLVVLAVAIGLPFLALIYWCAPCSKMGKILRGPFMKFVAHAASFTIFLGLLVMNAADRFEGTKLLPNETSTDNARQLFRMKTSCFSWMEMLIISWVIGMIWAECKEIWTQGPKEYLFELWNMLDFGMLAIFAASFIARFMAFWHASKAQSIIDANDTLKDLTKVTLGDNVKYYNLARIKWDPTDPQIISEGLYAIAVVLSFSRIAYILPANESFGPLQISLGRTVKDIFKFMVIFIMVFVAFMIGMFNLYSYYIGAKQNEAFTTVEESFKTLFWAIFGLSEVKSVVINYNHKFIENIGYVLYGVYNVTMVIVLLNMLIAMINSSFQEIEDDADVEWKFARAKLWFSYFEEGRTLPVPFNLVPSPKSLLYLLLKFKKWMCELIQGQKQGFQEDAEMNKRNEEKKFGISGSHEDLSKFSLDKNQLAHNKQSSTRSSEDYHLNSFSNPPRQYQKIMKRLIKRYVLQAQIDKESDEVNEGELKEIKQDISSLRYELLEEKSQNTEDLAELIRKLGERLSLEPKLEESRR
TRPC4 potent – positive allosteric modulators of TRPC4, primary screen, cell-based, mouse TRPC4beta, HEK293 mu-opioid, Fluo-4 calcium | 310,000 tested, 0.42% active | DAMGO EC20, Fluo-4 Ca2+ flux; stronger effect = higher value | B-score at 10 µM | Short transient receptor potential channel 4 (Mus musculus), Q9QUQ5;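 active = B-score of calcium response area above 5 SD of library B-scores, with initial fluorescence ratio within 5 SD of library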;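 note: B-score of integrated fluorescence ratio over time as area under calcium response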
TRPC6 activator – mouse TRPC6 channel activators, primary screen, cell-based, HEK293, membrane potential dye. 310,000 tested, 0.13% active. B-score at 10 µM. Short transient receptor potential channel 6 (Mus musculus), Q61143. AID 2550, 2010. HEK293-TRPC6 membrane potential dye fluorescence; stronger effect = higher value;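 active = B-score of the integrated fluorescence ratio above library mean plus 3 SD, and starting fluorescence ratio within library mean plus 5 SD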;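 note: higher score means more depolarization so channel activation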
TRPC4 agonist – activators of mouse TRPC4 channel, primary screen, Fluo4 calcium, HEK293 TRPC4beta/mu-opioid cells; B-score at 10 µM; Short transient receptor potential channel 4 (Mus musculus), Q9QUQ5; Fluo4 calcium fluorescence; stronger effect = higher value; 310,000 tested, 0.49% active;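 active = B-score above 5 SD of library B-scores, and initial fluorescence ratio not above library mean plus 5 SD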;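 note: positive B-score marks a calcium rise read as TRPC4 activation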
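Technique: kinetic Fluo4 calcium fluorescence; Test system: TRPC4beta and mu-opioid receptor HEK293 stable cells; Measure: B-scored integrated calcium fluorescence ratio; Benchmarks: low control buffer alone, high control maximal DAMGO; Schedule: 45 min room-temperature Fluo4 loading, 110 s read.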
TRPC4 sel inh 2 – mouse TRPC4 off-target activity of TRPC6 inhibitors, second screen; shares compounds with TRPC6 inhibitor; HEK293 TRPC4/MOR, membrane potential dye fluorescence; channel activated by saturating DAMGO dose; inhibition, % at 10 µM; 920 tested, 42% active;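 active = compounds whose fluorescence signal differed from control wells by over 3 SD, either direction, in both duplicate plates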
TRPC4 spec – mouse TRPC4 modulation by TRPC6 hits, confirmation, selectivity assay for TRPC6 inhibitor project, cell-based, HEK293 TRPC4/mu-opioid, membrane potential dye; membrane potential fluorescence; 920 tested, 61% active; shares compounds with TRPC6 inhibitor; activity change, negative = inhibition, % at 10 µM;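 active = rise or fall in signal beyond 3 SD of buffer-only wells in both replicate plates, either sign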;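 note: integrated kinetic ratio of fluorescence range over baseline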
HEK293 MPD ctr 2-1 – nonspecific membrane potential effects, parental HEK293, confirmation, counter-screen for TRPC6 inhibitor project, cell-based, second counter screen; shares compounds with TRPC6 inhibitor; parental HEK293 membrane potential dye fluorescence; maximal acetylcholine challenge after compound addition; signal change vs control, % at 10 µM; 920 tested, 31% active; AID 2779, 2010;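 active = membrane potential signal moving either way by over 3 SD of the maximum-effect control, in both duplicate plates, meaning non-specific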
HEK293 MPD ctr-1 – membrane potential modulation in parental HEK293, confirmation, counter-screen for TRPC6 inhibitor project, cell-based; membrane potential signal change, % at 10 µM; 920 tested, 60% active; shares compounds with TRPC6 inhibitor; parental HEK293 membrane potential dye fluorescence;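 active = membrane potential signal shifting up or down by more than 3 SD of buffer-only wells, on both duplicate plates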
HEK293 MPD ctr-2 – parental HEK293 membrane potential modulation, confirmation, counter-screen for TRPC6 modulator project, cell-based. shares compounds with TRPC6 inhibitor. membrane potential dye fluorescence. membrane potential signal change, % at 10 µM. 2,400 tested, 51% active. AID 488924, 2010;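 active = membrane potential signal moves up or down beyond 5 SD from buffer-only wells, on both duplicate plates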
HEK293 MPD ctr 2-2 – second counter-screen for TRPC6 modulators: effect in parental HEK293 cells | shares compounds with TRPC6 inhibitor | membrane potential dye fluorescence; after compound, maximal acetylcholine stimulation | inhibition, % at 10 µM | 2,400 tested, 14% active;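 active = membrane potential signal drops by more than 5 SD from the mean control signal, in both duplicate plates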;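 note: plate controls were acetylcholine ECmax control wells for no effect and buffer only wells for full effect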
TRPC4/MOR mod – TRPC4 modulation by TRPC6 hit compounds, confirmation, selectivity assay for TRPC6 modulator project, cell-based, HEK293 TRPC4/mu-opioid, membrane potential dye, mouse | shares compounds with TRPC6 inhibitor | membrane potential fluorescence | percent change from control (negative = decrease, positive = increase), % at 10 µM | 2,400 tested, 69% active | AID 488927, 2010;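 active = membrane potential signal moved up or down beyond 5 SD of buffer control wells, in both duplicate plates, actives on both sides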;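 note: plate controls were assay buffer wells for no effect and DAMGO maximal-effect wells for full effect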
TRPC4/MOR inh 2 – mouse TRPC4 off-target activity of TRPC6 modulators, second screen; 2,400 tested, 55% active; shares compounds with TRPC6 inhibitor; inhibition, % at 10 µM; HEK293 TRPC4/mu-opioid, membrane potential dye fluorescence; stimulated with maximal-effect DAMGO;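 active = drop in membrane potential signal beyond 5 SD of the control wells in both duplicate plates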;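 note: TRPC4 counter screen for TRPC6 hits run under conditions tuned for TRPC6 not TRPC4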
TRPC6 block conf – mouse TRPC6 channel inhibitors, confirmation, HEK293 cells, membrane potential dye, duplicate; inhibition, % at 10 µM; 3,300 tested, 43% active; ACh-evoked depolarization; AID 488960, 2010; shares compounds with TRPC6 inhibitor;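 active = fluorescence ratio falls more than 5 SD below the full-stimulation control mean, in both duplicate runs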;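 note: integrated fluorescence ratio of peak minus minimum over baseline after agonist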
TRPC6 act confirm – mouse TRPC6 channel activators, confirmation, HEK293 cells, membrane potential dye, duplicate; 2,800 tested, 11% active; activation, % at 10 µM; HEK293-TRPC6 membrane potential dye fluorescence, FDSS; shares compounds with TRPC6 inhibitor;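 active = ratio signal rise beyond 5 SD above unstimulated control wells' mean, seen in both duplicate runs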;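 note: plate controls were buffer EC0 wells for no effect and acetylcholine ECmax response for full effect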
The depositor's hits bear a star; i = inactive; x = no result given.

SMILES | TRPC4 inh | TRPC6 inhibitor | TRPC4 potent | TRPC6 activator | TRPC4 agonist | HEK293 MPD ctr-2 | HEK293 MPD ctr 2-2 | TRPC4/MOR mod | TRPC4/MOR inh 2 | TRPC6 block conf | others
CCOc1ccc(Nc2nc(NCC3CCCO3)c3ccccc3n2)cc1 (stereo not given) | -5* | -9.61* | i | i | i | x | x | x | x | i | TRPC4 sel inh 2=55.5%*;TRPC4 spec=-17.4%*;HEK293 MPD ctr 2-1=i;HEK293 MPD ctr-1=-150.5%*;TRPC6 act confirm=i
N#C/C(=C\c1ccc(N2CCOCC2)o1)c1ccccc1 | i | i | i | 18.1* | i | 448.0%* | i | 89.0%* | i | i | TRPC6 act confirm=166.0%*
COc1ccc(CCNc2c3ccccc3nc3ccccc23)cc1OC | i | -6.84* | i | i | i | x | x | x | x | i | TRPC4 sel inh 2=67.5%*;TRPC4 spec=-23.6%*;HEK293 MPD ctr 2-1=i;HEK293 MPD ctr-1=-411.5%*;TRPC6 act confirm=i
CCOC(=O)c1c(N2C(=O)CC(Sc3ccccc3C(=O)O)C2=O)sc2c1CCCC2 (stereo not given) | i | i | i | 17.7* | i | 147.0%* | i | 8.0%* | i | i | TRPC6 act confirm=120.0%*
Cc1ccsc1C(=O)C1CCCN(Cc2cccn2-c2ccc(Cl)cn2)C1 (stereo not given) | i | -5.95* | i | i | i | i | i | i | 89.5%* | 53.5%*
COC(=O)c1[nH]c2ccccc2c1NC(=O)CN1CCN(Cc2ccc3c(c2)OCO3)CC1 | i | -5.62* | i | i | i | i | i | i | 66.0%* | 57.0%* | TRPC6 act confirm=i
CCOC(=O)c1c(NC(=O)C2C3C=CC(CC3)C2C(=O)O)sc(C)c1CC (stereo not given) | i | i | i | 12.4* | i | 109.5%* | i | 21.0%* | i | i | TRPC6 act confirm=60.5%*
CN(C)CCn1c(=N)n(CC(O)c2ccc(Cl)c(Cl)c2)c2ccccc21 (stereo not given) | i | -5.31* | i | i | i | i | i | 57.5%* | 78.0%* | i | TRPC6 act confirm=i
COc1ccc(C(=O)CSc2nnc(CNC(=O)c3ccccc3F)n2C)cc1OC | i | i | i | i | i | x | x | x | x | x
CSc1ccccc1NC(=O)c1ccccc1C | i | i | i | i | i | x | x | x | x | x
N=c1n(CCN2CCCCC2)c2ccccc2n1CC(O)c1ccc(Cl)c(Cl)c1 (stereo not given) | i | i | i | i | i | x | x | x | x | x
OC(C#CCCN1CCCCC1)(c1ccccc1)C1CCCCC1 (stereo not given) | i | -7.45* | i | i | i | x | x | x | x | 75.4%* | TRPC4 sel inh 2=i;TRPC4 spec=23.4%*;HEK293 MPD ctr 2-1=i;HEK293 MPD ctr-1=14.9%*
COc1ccc(/C=N/NC(=O)c2ccc(C)cc2)cc1CN1CCN(c2ccc(F)cc2)CC1 | i | i | i | i | i | x | x | x | x | x
Cc1nnc(Nc2ccc3c(c2)ncn3C)c2ccccc12 | i | -9.52* | i | i | i | x | x | x | x | 56.2%* | TRPC4 sel inh 2=i;TRPC4 spec=-24.3%*;HEK293 MPD ctr 2-1=-7.0%*;HEK293 MPD ctr-1=-323.5%*;TRPC6 act confirm=i
COc1ccc([C@@H]2[C@@H](C(=O)C(C)(C)C)N3N=Cc4ccccc4[C@@H]3C23C(=O)OC(C)(C)OC3=O)cc1OC | i | i | i | i | i | x | x | x | x | x
COc1cccc2sc(N(CCN(C)C)C(=O)c3ccc4c(c3)CCCC4)nc12 | i | -6.41* | i | i | i | -111.0%* | 97.5%* | -34.0%* | 94.5%* | 86.0%* | TRPC6 act confirm=i
CC(/C=N/n1c(-c2cccnc2)n[nH]c1=S)=C\c1ccco1 | i | i | i | i | i | x | x | x | x | x
COc1ccccc1Nc1ncnc2c1c(C)c(C)n2CCCN(C)C | i | -5.19* | i | i | i | -101.0%* | i | -23.0%* | 74.0%* | 54.5%* | TRPC6 act confirm=i
C=CCN(c1ccc(C(=O)NCCN2CCOCC2)cc1)S(C)(=O)=O | i | i | i | i | i | x | x | x | x | x
Cc1ccc(-c2cnc(SCCNC(=O)c3ccco3)[nH]2)cc1 | i | i | i | i | i | x | x | x | x | x
CC1(C)CC(=O)C2=C(C1)OC1=C(C(=O)CC(C)(C)C1)C2(C)C | i | i | i | i | i | x | x | x | x | x
CCOC(=O)c1cc2c(=O)n3ccccc3nc2n(CCCOC)c1=NC(=O)c1cccnc1 | i | i | i | i | i | x | x | x | x | x
Cc1ccc2c(c1)C1C=CCC1C(C(=O)NCCCN1CCOCC1)N2 (stereo not given) | i | i | i | i | i | x | x | x | x | x
Cc1ccc([N+](=O)[O-])cc1S(=O)(=O)NCCc1c(C)[nH]c2c(C)cccc12 | i | i | i | i | i | x | x | x | x | x
CCOC(=O)c1c(C)n(-c2ccc(OC)cc2)c2c(C/C(C)=N/O)c(Br)c(OC)c(O)c12 | i | i | i | i | i | x | x | x | x | x

Screens: PubChem, Johns Hopkins Ion Channel Center
